Experimental data as given in paper PMC8914349 (Molecular cancer therapeutics, 2020).
Where two headings read alike, the source gives them in different places. Marks after values point to notes of the source that are not given here.

Experiments:
[1] = tested on: canine MM cells (M1, M5, M2, M3, and Jones); assay: MTS viability assay, 72h, canine MM cell lines; assay type: cell-based; settings: canine MM cells in vitro, single agent
mTOR = settings: ATP-competitive mTOR selective inhibitor; ref https://adisinsight.springer.com/drugs/800030541; https://drugs.ncats.io/substance/JGH0DF1U03#activemoieties; cited from earlier work
[2] = Single administration plasma pharmacokinetics in tumor-bearing mice; assay type: in vivo; settings: mouse plasma
Summary of the method: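 Plasma and tumor were taken from two mice per group per timepoint over 2–48 h. Validated LC-MS/MS was used; sapanisertib was read by MRM m/z 310.2→268.1, calibrated 1–1000 ng/mL. Noncompartmental analysis for destructive sampling gave Cmax, T1/2 and AUC to last timepoint, with AUC error by Bailer's method.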

[3] = tested on: human cutaneous melanoma cells (WM3311, WM2032, WM853–2 and WM858); assay: MTS viability assay, 72h, human cutaneous melanoma cell lines; assay type: cell-based
[4] = tested on: M1-derived metastatic subline; assay: Tail vein injection metastasis study; assay type: in vivo, mice; settings: trametinib 5.0 mg/Kg daily, sapanisertib 2.0 mg/Kg three times a week, four-week treatment
[5] = tested on: M1 or M5 canine MM subcutaneous xenografts; settings: oral 5.0 mg/Kg trametinib or 2.0 mg/Kg sapanisertib EOD for 3 weeks, single agents
[6] = tested on: Ras/MAPK and PI3K/Akt/mTOR signal transduction targets; assay type: cell-based, canine; settings: for target inhibition in vitro (western blot): trametinib 10 nM, sapanisertib 40 nM, 4 and 24h, M1, M5 and Jones
Summary of the method: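 Cell lysates were immunoblotted for p-AKT, p-S6 and p-ERK (pathway activation) and for cyclin D1, cyclin B1, Bim, Bcl-xl, Mcl-1 and p-Bad.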

[7] = assay type: in vivo, mice; settings: for Liver hepatocelluar vacuolation, numbers of animals / Renal tubules scattered isolated necrosis and regeneration, numbers of animals / Renal tubules zonal cortical degeneration/necrosis, numbers of animals / Spleen red and white pulp hypocellularity, numbers of animals / Spleen lymphocytolysis, numbers of animals / Spleen lymphoid and hematopoietic hyperplasia, numbers of animals / Bone marrow hypocellularity, numbers of animals: n = 5
Summary of the method: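 Non-tumor-bearing female nu/nu nude mice (n=5 per group) were dosed by oral gavage in 0.5% HPMC/0.2% Tween for 21 days. […] Bone marrow, kidney, spleen, liver and other organs were fixed for histopathology. Animals per lesion were counted and graded minimal/moderate/severe. Blood was taken into EDTA for complete counts before removal.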

[8] = Preliminary dose range study in mice with canine M1 or M5 MM xenografts; assay type: in vivo; settings: daily 3.0 mg/Kg, oral
[9] = tested on: p-ERK, p-AKT, p-S6 and p-4E-BP1 in M1 or M5 canine MM xenografts; assay: Drug target modulation in vivo in tumor xenografts; set-up: species or system mice; settings: three consecutive days; for p-ERK level in tumors: sapanisertib 2.0 mg/Kg or trametinib 5.0 mg/Kg oral
Summary of the method: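 Female nu/nu athymic nude mice, 6–8 weeks old, received 1×10⁶ M1 or M5 cells s.c. in the flank and were randomized at 75–150 mm³ (five per group). […] Tumor lysates went to western blot and fixed sections to H&E plus p-ERK/p-S6 IHC.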

[10] = patients receiving the clinically approved dose of 2 mg trametinib; cited from earlier work
canine MM cell = settings: cited from earlier work
[11] = sapanisertib 2mg/kg daily, no lesion
[12] = sapanisertib 2mg/kg daily, severity + minimal
[13] = sapanisertib 2mg/kg daily, severity ++ moderate
[14] = sapanisertib 2mg/kg daily, severity +++ severe
[15] = sapanisertib 2mg/kg every other day, no lesion
[16] = sapanisertib 2mg/kg every other day, severity + minimal

Nc1ccc(-c2ccc3ncc4ccc(=O)n(-c5cccc(C(F)(F)F)c5)c4c3c2)cn1 [Torin 2]
cytotoxicity / sensitivity of cells [1]: highly effective

CC(C)n1nc(-c2ccc3oc(N)nc3c2)c2c(N)ncnc21 [sapanisertib]
selectivity for PI3K (mTOR): > 100 fold
T1/2 in the presence of trametinib compared to sapanisertib alone [2]: approximately 50%
change in sapanisertib PK in the presence of trametinib [2]: no significant change
IC50 ([3]; Homo sapiens, WM2032, 72 h): 0.01 to 0.1 µM
intrathoracic metastatic tumor burden [4]: not as effective as trametinib in abating metastasis
tolerability [5]: tolerated with some varying body weight fluctuation
tumor growth [5]: inhibited compared to vehicle-treated controls initially, but progression became evident over time
cyclin expression (western blot) ([6]; canine MM cells): effective in reducing cyclin B1
phosphorylation of Bad ([6]; canine MM cells): inhibited phosphorylation of Bad
reciprocal activation of ERK1/2 ([6]; some cell lines): apparent reciprocal activation of ERK1/2
target inhibition in vitro (western blot) [6]: inhibited their respective Ras/MAPK and PI3K/Akt/mTOR signal transduction targets
tolerability ([7]; 2.0 mg/Kg alone EOD): well tolerated
white blood cell counts finding ([7]; sapanisertib 2.0 mg/Kg daily): lymphopenia
Liver hepatocelluar vacuolation, numbers of animals [7, 11]: 2
Renal tubules scattered isolated necrosis and regeneration, numbers of animals [7, 11]: 5
Renal tubules zonal cortical degeneration/necrosis, numbers of animals [7, 11]: 1
Spleen red and white pulp hypocellularity, numbers of animals [7, 11]: 1
Liver hepatocelluar vacuolation, numbers of animals [7, 12]: 1
Renal tubules zonal cortical degeneration/necrosis, numbers of animals [7, 12]: 1
Spleen lymphocytolysis, numbers of animals [7, 12]: 5
Spleen lymphoid and hematopoietic hyperplasia, numbers of animals [7, 12]: 2
Spleen red and white pulp hypocellularity, numbers of animals [7, 12]: 2
Bone marrow hypocellularity, numbers of animals [7, 13]: 3 ^†
Liver hepatocelluar vacuolation, numbers of animals [7, 13]: 1
Renal tubules zonal cortical degeneration/necrosis, numbers of animals [7, 13]: 3
Spleen red and white pulp hypocellularity, numbers of animals [7, 13]: 2
Bone marrow hypocellularity, numbers of animals [7, 14]: 2
Liver hepatocelluar vacuolation, numbers of animals [7, 14]: 1
Bone marrow hypocellularity, numbers of animals [7, 15]: 5
Liver hepatocelluar vacuolation, numbers of animals [7, 15]: 5
Renal tubules scattered isolated necrosis and regeneration, numbers of animals [7, 15]: 1
Renal tubules zonal cortical degeneration/necrosis, numbers of animals [7, 15]: 5
Spleen lymphocytolysis, numbers of animals [7, 15]: 2
Spleen lymphoid and hematopoietic hyperplasia, numbers of animals [7, 15]: 2
Spleen red and white pulp hypocellularity, numbers of animals [7, 15]: 5
Renal tubules scattered isolated necrosis and regeneration, numbers of animals [7, 16]: 4
Spleen lymphocytolysis, numbers of animals [7, 16]: 3
Spleen lymphoid and hematopoietic hyperplasia, numbers of animals [7, 16]: 3
tolerability [8]: not well tolerated
p-ERK level in tumors [9]: increased p-ERK level
p-AKT, p-S6 and p-4EBP-1 levels in tumors ([9]; sapanisertib 2.0 mg/Kg oral): reduced p-AKT as well as downstream effectors p-S6 and p-4EBP-1 levels

CC(=O)Nc1cccc(-n2c(=O)n(C3CC3)c(=O)c3c(Nc4ccc(I)cc4F)n(C)c(=O)c(C)c32)c1 [trametinib]
AUC [10]: 248 ng·h/mL
Cmax [10]: 8.03 ng/mL
IC50 (canine MM cell; read-out: IC50, inhibiting canine MM cell growth in vitro): ~0.01 µM
cytotoxicity / sensitivity of cells [1]: sensitive
sensitivity of cells ([3]; human cutaneous melanoma cells, regardless of Ras and NF1 mutation status): sensitive
intrathoracic metastatic tumor burden [4]: significantly less metastatic tumor burdens in the thorax compared to control vehicle-treated mice
tumor growth [5]: inhibited compared to vehicle-treated controls initially, but progression became evident over time
Bcl-xl levels ([6]; canine MM cells): reduced Bcl-xl levels
cyclin expression (western blot) ([6]; canine MM cells): reduced the expression of cyclins D1 and B1
target inhibition in vitro (western blot) [6]: inhibited their respective Ras/MAPK and PI3K/Akt/mTOR signal transduction targets
p-ERK level in tumors [9]: less compared to vehicle-only treated mice

Cn1c(=O)n(-c2ccc(C(C)(C)C#N)cc2)c2c3cc(-c4cnc5ccccc5c4)ccc3ncc21 [dactolisib]
cytotoxicity (canine MM cell; canine MM cells): dose dependent cytotoxicity
